The source of these data is ChEMBL document CHEMBL1165965, “Synthesis and structure-activity relationships of 1,2,3,4-tetrahydropyrido[2,3-b]pyrazines as potent and selective inhibitors of the anaplastic lymphoma kinase” (Bioorg Med Chem, 2010).

Assay [1] deals with Tyrosine-protein kinase BTK (Homo sapiens) (UniProt Q06187). Briefly: Inhibition of BTK at 1 uM. The method in brief:
(§1)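 Ambit KINOMEscan screen at a single concentration across a 250–400 kinase panel, recorded as percent inhibition. Selectivity was expressed as S(90), the fraction of kinases inhibited >90%.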

The test system of assay [2] is Phosphatidylinositol 4,5-bisphosphate 3-kinase catalytic subunit alpha isoform (Homo sapiens), P42336 [H1047Y]. Briefly: Inhibition of PIK3CA H1047Y mutant at 1 uM.
Sequence of Phosphatidylinositol 4,5-bisphosphate 3-kinase catalytic subunit alpha isoform (Homo sapiens), P42336 [H1047Y] (P42336 whole entry H1047Y, canonical isoform): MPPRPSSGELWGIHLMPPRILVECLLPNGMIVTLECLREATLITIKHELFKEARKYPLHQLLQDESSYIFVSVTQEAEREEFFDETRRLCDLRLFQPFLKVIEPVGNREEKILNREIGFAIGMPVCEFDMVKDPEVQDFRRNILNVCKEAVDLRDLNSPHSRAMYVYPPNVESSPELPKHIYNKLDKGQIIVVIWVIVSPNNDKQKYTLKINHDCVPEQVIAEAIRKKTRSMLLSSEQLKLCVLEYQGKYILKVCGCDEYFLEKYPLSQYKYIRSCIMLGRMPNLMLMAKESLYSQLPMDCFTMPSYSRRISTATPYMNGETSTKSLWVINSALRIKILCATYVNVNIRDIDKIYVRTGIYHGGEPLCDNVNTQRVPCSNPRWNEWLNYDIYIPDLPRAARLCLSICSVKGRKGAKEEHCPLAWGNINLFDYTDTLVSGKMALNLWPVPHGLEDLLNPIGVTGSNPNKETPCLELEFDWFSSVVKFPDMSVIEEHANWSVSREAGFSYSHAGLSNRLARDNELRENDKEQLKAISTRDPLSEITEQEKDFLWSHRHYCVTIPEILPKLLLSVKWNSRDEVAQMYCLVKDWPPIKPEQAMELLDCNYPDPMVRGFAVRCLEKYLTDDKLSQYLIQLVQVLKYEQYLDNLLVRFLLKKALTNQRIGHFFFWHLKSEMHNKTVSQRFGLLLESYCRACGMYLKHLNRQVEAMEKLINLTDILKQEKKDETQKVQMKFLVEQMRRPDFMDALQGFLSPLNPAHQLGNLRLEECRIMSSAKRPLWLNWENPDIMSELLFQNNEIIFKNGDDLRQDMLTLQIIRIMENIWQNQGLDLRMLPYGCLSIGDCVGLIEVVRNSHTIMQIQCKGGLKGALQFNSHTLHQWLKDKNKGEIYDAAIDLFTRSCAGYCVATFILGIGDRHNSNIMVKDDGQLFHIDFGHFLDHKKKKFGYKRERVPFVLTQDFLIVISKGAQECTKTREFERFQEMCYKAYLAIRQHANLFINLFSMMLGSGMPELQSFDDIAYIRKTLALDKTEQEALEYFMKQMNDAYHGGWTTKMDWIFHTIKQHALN
For assay [3], the target named is T1, Non-receptor tyrosine-protein kinase TNK1 (Homo sapiens) (UniProt Q13470).
T1 sequence (whole entry): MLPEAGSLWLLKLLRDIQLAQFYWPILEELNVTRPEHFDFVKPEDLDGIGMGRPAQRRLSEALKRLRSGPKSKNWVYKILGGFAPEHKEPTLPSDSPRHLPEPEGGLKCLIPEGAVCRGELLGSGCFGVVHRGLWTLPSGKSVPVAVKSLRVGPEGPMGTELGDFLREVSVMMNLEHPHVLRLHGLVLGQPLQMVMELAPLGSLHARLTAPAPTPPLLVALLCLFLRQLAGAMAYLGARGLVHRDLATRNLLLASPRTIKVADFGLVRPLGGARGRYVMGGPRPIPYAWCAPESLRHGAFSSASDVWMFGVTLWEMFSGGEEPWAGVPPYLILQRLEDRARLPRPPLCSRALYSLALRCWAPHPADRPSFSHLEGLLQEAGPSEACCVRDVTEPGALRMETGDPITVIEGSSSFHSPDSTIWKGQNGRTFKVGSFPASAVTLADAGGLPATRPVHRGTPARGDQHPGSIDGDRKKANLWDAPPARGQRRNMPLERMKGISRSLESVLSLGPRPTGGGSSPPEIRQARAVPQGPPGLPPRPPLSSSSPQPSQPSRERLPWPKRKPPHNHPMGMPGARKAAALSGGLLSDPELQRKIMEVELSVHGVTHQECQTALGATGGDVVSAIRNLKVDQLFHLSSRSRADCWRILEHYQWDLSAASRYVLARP
Briefly: Inhibition of TNK1 at 1 uM.

Assay [4] deals with Cyclin-dependent kinase 11B (Homo sapiens) (UniProt P21127). Briefly: Inhibition of CDC2L1 at 1 uM.
Sequence of Cyclin-dependent kinase 11B (Homo sapiens) (P21127 whole entry): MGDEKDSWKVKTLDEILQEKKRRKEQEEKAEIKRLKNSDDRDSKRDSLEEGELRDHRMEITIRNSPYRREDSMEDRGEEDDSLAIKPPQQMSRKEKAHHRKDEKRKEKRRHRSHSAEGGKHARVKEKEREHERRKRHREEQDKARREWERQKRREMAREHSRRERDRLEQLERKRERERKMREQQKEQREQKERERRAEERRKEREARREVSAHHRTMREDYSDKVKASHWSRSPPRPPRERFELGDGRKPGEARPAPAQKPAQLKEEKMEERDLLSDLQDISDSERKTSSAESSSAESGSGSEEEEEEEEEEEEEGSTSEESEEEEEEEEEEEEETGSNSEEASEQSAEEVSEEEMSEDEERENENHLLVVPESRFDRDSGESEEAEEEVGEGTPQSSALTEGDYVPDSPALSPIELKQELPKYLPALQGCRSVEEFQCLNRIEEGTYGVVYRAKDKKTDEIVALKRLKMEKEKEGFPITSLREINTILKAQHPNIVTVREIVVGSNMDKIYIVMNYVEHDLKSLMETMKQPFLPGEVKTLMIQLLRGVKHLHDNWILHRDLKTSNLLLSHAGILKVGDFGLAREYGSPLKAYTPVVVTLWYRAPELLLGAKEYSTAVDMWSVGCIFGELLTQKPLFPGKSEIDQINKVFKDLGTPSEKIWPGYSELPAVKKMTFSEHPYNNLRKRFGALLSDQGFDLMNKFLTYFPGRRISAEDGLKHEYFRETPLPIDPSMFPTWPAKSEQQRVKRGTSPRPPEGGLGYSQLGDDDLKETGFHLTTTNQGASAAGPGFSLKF
For assay [5], the target named is T2, Serine/threonine-protein kinase 17A (Homo sapiens) (UniProt Q9UEE5).
T2 sequence (whole entry): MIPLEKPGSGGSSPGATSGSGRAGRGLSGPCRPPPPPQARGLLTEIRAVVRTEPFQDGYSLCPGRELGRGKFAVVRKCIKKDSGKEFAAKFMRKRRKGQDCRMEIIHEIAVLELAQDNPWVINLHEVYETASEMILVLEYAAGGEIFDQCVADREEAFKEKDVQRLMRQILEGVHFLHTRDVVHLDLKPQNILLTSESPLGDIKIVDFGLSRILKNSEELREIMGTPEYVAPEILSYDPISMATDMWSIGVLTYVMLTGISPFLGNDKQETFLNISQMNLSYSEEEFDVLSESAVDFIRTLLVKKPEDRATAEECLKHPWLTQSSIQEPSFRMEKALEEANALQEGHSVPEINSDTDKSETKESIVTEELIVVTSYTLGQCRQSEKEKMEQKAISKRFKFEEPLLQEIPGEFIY
As to the kind of experiment: Inhibition of DRAK1 at 1 uM.

Assay [6] deals with Calcium/calmodulin-dependent protein kinase kinase 1 (Homo sapiens) (UniProt Q8N5S9). As to the kind of experiment: Inhibition of CAMKK1 at 1 uM. In short, it runs like this: as §1
Sequence of Calcium/calmodulin-dependent protein kinase kinase 1 (Homo sapiens) (Q8N5S9 whole entry, looked up): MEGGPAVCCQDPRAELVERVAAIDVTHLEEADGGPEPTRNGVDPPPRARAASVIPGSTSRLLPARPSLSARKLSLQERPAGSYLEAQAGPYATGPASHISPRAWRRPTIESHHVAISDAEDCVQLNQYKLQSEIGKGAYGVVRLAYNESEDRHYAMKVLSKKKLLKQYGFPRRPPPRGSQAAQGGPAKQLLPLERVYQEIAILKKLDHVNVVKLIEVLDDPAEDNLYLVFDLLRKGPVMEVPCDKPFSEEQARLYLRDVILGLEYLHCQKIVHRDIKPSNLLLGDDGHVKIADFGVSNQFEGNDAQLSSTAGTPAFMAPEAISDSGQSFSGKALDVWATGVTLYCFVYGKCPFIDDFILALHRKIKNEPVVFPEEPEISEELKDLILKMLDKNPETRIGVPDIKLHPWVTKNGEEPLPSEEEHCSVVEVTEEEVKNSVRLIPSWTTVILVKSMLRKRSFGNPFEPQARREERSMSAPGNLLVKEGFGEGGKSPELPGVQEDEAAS
Assay [7] concerns the target SRSF protein kinase 2 (Homo sapiens) (UniProt P78362). As to the kind of experiment: Inhibition of SRPK2 at 1 uM.
Assay [8] addresses T3, Serine/threonine-protein kinase Chk1 (Homo sapiens) (UniProt O14757).
T3 sequence (whole entry): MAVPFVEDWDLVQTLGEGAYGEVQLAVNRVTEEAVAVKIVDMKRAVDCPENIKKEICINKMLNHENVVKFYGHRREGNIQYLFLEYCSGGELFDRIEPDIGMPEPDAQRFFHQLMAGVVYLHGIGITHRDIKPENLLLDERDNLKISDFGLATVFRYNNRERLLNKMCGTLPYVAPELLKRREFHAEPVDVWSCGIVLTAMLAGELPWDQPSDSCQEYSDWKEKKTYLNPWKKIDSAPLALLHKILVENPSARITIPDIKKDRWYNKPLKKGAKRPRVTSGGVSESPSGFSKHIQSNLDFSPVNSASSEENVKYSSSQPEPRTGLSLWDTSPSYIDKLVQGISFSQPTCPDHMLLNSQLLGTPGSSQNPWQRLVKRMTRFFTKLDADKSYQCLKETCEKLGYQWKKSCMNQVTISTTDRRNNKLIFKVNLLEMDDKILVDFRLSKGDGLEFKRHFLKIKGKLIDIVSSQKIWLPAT
As to the kind of experiment: Inhibition of CHEK1 at 1 uM.

The target of assay [9] is Death-associated protein kinase 2 (Homo sapiens) (UniProt Q9UIK4). As to the kind of experiment: Inhibition of DAPK2 at 1 uM. In short, it runs like this:
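Single-concentration screen using Ambit Bioscience KINOMEscan technology across a panel of 250–400 kinases. Per-kinase inhibition from this screen was summarized as S(90), the fraction of kinases inhibited by more than 90%.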

Assay [10] concerns the target T4, Serine/threonine-protein kinase TNNI3K (Homo sapiens) (UniProt Q59H18).
T4 sequence (whole entry): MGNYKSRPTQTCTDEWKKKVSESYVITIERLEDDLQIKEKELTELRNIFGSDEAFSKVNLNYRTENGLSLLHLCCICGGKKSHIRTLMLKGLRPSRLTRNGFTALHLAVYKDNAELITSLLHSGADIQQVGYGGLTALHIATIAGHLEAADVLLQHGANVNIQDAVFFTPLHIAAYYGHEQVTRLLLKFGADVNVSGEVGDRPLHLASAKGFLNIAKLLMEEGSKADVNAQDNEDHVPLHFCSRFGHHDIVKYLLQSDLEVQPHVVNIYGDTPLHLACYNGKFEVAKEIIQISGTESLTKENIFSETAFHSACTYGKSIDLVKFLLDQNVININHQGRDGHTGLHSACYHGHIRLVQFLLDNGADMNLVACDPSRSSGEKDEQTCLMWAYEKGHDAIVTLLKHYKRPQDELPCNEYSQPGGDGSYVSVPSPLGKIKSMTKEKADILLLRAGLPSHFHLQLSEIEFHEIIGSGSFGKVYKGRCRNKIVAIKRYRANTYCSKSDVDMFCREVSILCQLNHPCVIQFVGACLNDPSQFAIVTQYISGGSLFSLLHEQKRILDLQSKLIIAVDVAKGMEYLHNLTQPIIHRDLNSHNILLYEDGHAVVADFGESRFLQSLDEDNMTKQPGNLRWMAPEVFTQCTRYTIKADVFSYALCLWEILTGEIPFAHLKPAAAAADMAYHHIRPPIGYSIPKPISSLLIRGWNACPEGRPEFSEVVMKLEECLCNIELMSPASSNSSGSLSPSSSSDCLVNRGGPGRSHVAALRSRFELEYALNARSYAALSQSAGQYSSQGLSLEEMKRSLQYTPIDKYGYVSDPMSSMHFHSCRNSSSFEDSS
Briefly: Inhibition of TNNI3K at 1 uM.

Sequence of Tyrosine-protein kinase BTK (Homo sapiens) (Q06187 whole entry): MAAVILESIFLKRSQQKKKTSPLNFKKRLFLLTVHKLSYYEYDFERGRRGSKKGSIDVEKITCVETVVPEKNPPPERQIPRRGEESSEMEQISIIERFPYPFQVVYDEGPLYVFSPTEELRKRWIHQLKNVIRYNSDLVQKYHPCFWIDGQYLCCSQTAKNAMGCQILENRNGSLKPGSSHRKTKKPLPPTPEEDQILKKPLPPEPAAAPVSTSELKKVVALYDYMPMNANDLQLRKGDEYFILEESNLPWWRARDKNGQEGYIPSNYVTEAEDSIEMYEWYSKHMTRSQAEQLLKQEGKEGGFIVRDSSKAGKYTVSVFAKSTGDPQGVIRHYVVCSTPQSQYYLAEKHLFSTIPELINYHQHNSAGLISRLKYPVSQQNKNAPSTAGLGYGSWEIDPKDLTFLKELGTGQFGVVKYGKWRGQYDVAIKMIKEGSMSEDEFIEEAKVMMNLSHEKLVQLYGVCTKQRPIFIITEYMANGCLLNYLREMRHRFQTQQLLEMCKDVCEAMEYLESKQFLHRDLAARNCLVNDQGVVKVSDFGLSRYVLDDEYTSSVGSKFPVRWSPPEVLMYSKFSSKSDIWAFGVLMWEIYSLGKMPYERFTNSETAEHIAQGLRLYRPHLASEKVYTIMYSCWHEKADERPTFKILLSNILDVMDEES
Sequence of SRSF protein kinase 2 (Homo sapiens) (P78362 whole entry, looked up): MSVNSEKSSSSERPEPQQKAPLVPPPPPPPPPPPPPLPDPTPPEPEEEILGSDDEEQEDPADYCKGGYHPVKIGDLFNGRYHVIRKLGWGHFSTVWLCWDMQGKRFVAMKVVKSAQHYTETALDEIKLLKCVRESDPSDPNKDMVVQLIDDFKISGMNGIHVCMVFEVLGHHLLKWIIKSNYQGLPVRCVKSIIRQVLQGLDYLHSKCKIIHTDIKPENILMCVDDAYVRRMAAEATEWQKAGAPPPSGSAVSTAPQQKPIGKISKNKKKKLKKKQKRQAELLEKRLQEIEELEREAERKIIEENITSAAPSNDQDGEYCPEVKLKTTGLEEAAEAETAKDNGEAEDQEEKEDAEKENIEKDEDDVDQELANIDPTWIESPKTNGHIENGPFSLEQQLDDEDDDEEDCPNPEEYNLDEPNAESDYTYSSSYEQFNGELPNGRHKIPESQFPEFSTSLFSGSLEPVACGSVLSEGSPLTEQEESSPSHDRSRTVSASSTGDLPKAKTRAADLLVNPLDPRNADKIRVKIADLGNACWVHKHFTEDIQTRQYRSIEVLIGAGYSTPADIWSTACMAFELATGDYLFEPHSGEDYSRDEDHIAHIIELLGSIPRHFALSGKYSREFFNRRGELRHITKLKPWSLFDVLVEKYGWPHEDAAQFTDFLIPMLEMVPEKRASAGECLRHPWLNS
Sequence of Death-associated protein kinase 2 (Homo sapiens) (Q9UIK4 whole entry, looked up): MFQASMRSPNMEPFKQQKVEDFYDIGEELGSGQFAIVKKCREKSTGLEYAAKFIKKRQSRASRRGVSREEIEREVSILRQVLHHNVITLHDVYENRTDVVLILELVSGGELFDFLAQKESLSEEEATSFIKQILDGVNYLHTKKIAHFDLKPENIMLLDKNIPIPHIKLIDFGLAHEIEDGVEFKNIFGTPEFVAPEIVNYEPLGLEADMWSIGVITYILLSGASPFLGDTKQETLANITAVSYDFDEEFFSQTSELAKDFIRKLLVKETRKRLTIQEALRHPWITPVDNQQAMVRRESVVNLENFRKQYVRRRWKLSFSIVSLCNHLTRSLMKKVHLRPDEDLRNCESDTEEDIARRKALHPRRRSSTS

The term inhibition denotes the drop in the measured response relative to a control, in per cent. Turning to `FC(F)(F)c1ccc(Cl)cc1CN1CCNc2ncc(-c3ccnc(N4CCNCC4)c3)cc21`, the inhibition in assay [1], in [2], in [3], in [4], in assay [5] and in assay [6] was less than 50% in each case. The inhibition in assay [7], in assay [8], in assay [9] and in assay [10] was less than 50% each time.

On to `CN1CCN(c2ccc(-c3cnc4c(c3)N(Cc3cc(F)ccc3F)CCN4)cn2)CC1`, for which the inhibition is less than 50% in [1]; less than 50% in assay [2]; 58.2% in [3]; less than 50% in assay [4]; less than 50% in assay [5]; less than 50% in assay [6]. Moreover, the inhibition in [7], in [8], in [9] and in [10] was less than 50% each time.

With `CN1CCN(c2ccc(-c3cnc4c(c3)N(Cc3cc(Cl)ccc3Cl)CCN4)cn2)CC1`, the inhibition in assay [1], in assay [2], in [3], in assay [4], in assay [5] and in assay [6] was less than 50% each time. Besides, the inhibition in assay [7], in [8], in assay [9] and in assay [10] was less than 50% throughout.

Regarding `O=C(O)c1ccc(-c2cnc3c(c2)N(Cc2cc(Cl)ccc2C(F)(F)F)CCN3)cc1`, the inhibition in assay [1], in assay [3], in [6], in assay [9] and in assay [10] was less than 50% throughout.

Regarding `CN1CCN(c2ccc(-c3cnc4c(c3)N(Cc3cc(Cl)ccc3C(F)(F)F)CCN4)cn2)CC1`, the inhibition in assay [1], in assay [2], in [3], in [4], in assay [5] and in [6] was less than 50% throughout. Also, the inhibition in [7], in [8], in assay [9] and in assay [10] was less than 50% in each case.

Regarding `COC1CCN(C(=O)c2ccc(-c3cnc4c(c3)N(Cc3cc(Cl)ccc3C(F)(F)F)CCN4)cc2)CC1`, the inhibition in [1], in assay [3], in assay [6], in assay [9] and in [10] was less than 50% in each case.

`O=C(c1ccc(-c2cnc3c(c2)N(Cc2cc(Cl)ccc2C(F)(F)F)CCN3)cc1)N1CCC(N2CCCC2)CC1`: the inhibition in [1] is less than 50%; in assay [3], 81.7%; in assay [6], less than 50%; in [9], less than 50%; in assay [10] it was less than 50%.

Take `CN1CCN(c2ccc(-c3cnc4c(c3)N(Cc3c(F)ccc(F)c3Cl)CCN4)cn2)CC1`: the inhibition in assay [1], in assay [2], in assay [3], in [4], in assay [5] and in assay [6] was less than 50% throughout. In addition, the inhibition in [7], in [8], in assay [9] and in [10] was less than 50% each time.

With `O=C(c1ccc(-c2cnc3c(c2)N(Cc2cc(Cl)ccc2C(F)(F)F)CCN3)cc1)N1CCCCC1`, the inhibition in assay [1], in [3], in assay [6], in assay [9] and in assay [10] was less than 50% in each case.

With `CC(=O)N1CCN(c2cc(-c3cnc4c(c3)N(Cc3cc(Cl)ccc3C(F)(F)F)CCN4)ccn2)CC1`, the inhibition in [1], in assay [2], in assay [3], in assay [4], in assay [5] and in [6] was less than 50% each time. Further, the inhibition in assay [7], in [8], in assay [9] and in assay [10] was less than 50% each time.
